15 compounds from ChEMBL document CHEMBL1123037, “Anticonvulsant activity of some 4-aminobenzanilides” (J Med Chem, 1985) can be followed below.

Each structure is given as a SMILES string.

The nature of series [1]: Toxic dose was determined by the rotarod test in mice; activity value ranges from 98.01-127.65. Type of series: toxicity, organism-based. As to conditions: mouse, in vivo.
A short description of series [2]: Protective index as the ratio of TD50 value against scMET to that of ED50 value against scMET. Type of series: ADME. As to conditions: read-out: PI. A digest of the protocol:
(§1)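 Protective index = rotorod TD50 divided by ED50 (MES or scMet), both from ip dosing in male Carworth Farms number-one mice, medians obtained graphically.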

In series [3] the test system is Mus musculus. Nature of the series: Toxicity tested by rotarod test for neurologic deficit at interval of 4 hr when 300 mg/kg was administered intraperitoneally; shows activity. As to conditions: in vivo, ip. Type of series: organism-based. Details: dose 300 mg/kg, route intraperitoneal. The gist of the method:
(§2)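 Male Carworth Farms number-one mice dosed ip with compound in 30% polyethylene glycol 400. Each mouse was placed on a 1-in.-diameter knurled plastic rod rotating at 6 rpm. Neurologic toxicity was scored as failure to stay on the rod for 1 min. Screening doses were 30, 100, 300 and sometimes 600 mg/kg, tested at 30 min and 4 h. TD50 was read by the graphical method.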

A short description of series [4]: Protective index as the ratio of TD50 value against MES to that of ED50 value against MES. Type of series: ADME. As to conditions: read-out: PI. The gist of the method: as §1
The subject of series [5] is Mus musculus. As to the kind of experiment: Toxicity tested by rotarod test for neurologic deficit at interval of 30 min when 100 mg/kg was administered intraperitoneally; shows activity. As to conditions: in vivo, ip, 0.5 h. Type of series: organism-based. Details: dose 100 mg/kg, route intraperitoneal. A digest of the protocol:
as §2

The species named for series [6] is Mus musculus. Nature of the series: Effective dose evaluated against maximal electric seizures (MES) or convulsions in mice; activity value ranges from 2.18-3.07. It is filed as functional.
The subject of series [7] is Mus musculus. As to the kind of experiment: Toxicity tested by rotarod test for neurologic deficit at interval of 4 hr when 100 mg/kg was administered intraperitoneally; shows activity. As to conditions: in vivo, ip. Details: dose 100 mg/kg, route intraperitoneal. Type of series: organism-based. A digest of the protocol: as §2
In series [8] the test system is Mus musculus. Nature of the series: Toxicity tested by rotarod test for neurologic deficit at interval of 30 min when 30 mg/kg was administered intraperitoneally; shows activity. It is filed as organism-based. Further details: dose 30 mg/kg, route intraperitoneal. As to conditions: in vivo, ip, 0.5 h. A digest of the protocol:
as §2

The subject of series [9] is Mus musculus. As to the kind of experiment: Toxicity tested by rotarod test for neurologic deficit at interval of 4 hr when 600 mg/kg was administered intraperitoneally; no activity. It is filed as organism-based. Details: dose 600 mg/kg, route intraperitoneal. As to conditions: in vivo, ip. A digest of the protocol: as §2
Series [10] relates to Mus musculus. Nature of the series: Toxicity tested by rotarod test for neurologic deficit at interval of 30 min when 600 mg/kg was administered intraperitoneally; no activity. It is filed as organism-based. Details: dose 600 mg/kg, route intraperitoneal. As to conditions: in vivo, ip, 0.5 h. The gist of the method: as §2
In series [11] the test system is Mus musculus. Nature of the series: Effective dose was evaluated for its anticonvulsant activity against subcutaneous induced metrazole convulsions in mice; activity value ranges from 38.83-46.00. As to conditions: sc. Type of series: functional.
Series [12] in a line: Toxic dose was determined by the rotarod test in mice activity value ranges from 153.02-189.96. Type of series: toxicity, organism-based. As to conditions: mouse, in vivo.
For series [13], the species on record is Mus musculus. As to the kind of experiment: Effective dose evaluated against maximal electric seizures (MES) or convulsions in mice; activity value ranges from 56.16-105.53. Type of series: functional.
A short description of series [14]: Toxic dose was determined by the rotarod test in mice; activity value ranges from 556.77-815.69. Type of series: toxicity, organism-based. As to conditions: mouse, in vivo.
The subject of series [15] is Mus musculus. Nature of the series: Toxicity tested by rotarod test for neurologic deficit at interval of 30 min when 600 mg/kg was administered intraperitoneally; shows activity. Further details: dose 600 mg/kg, route intraperitoneal. As to conditions: in vivo, ip, 0.5 h. Type of series: organism-based. A digest of the protocol: as §2
In series [16] the test system is Mus musculus. Nature of the series: Toxicity tested by rotarod test for neurologic deficit at interval of 4 hr when 600 mg/kg was administered intraperitoneally; shows activity. Type of series: organism-based. Details: dose 600 mg/kg, route intraperitoneal. As to conditions: in vivo, ip. A digest of the protocol: as §2
The species entered for series [17] is Mus musculus. Nature of the series: Effective dose evaluated against maximal electric seizures (MES) or convulsions in mice; activity value ranges from 38.02-50.30. Type of series: functional.
Series [18] is described as follows: Toxic dose was determined by the rotarod test in mice; activity value ranges from 156.61-251.07. Type of series: toxicity, organism-based. As to conditions: mouse, in vivo.
Series [19] relates to Mus musculus. As to the kind of experiment: Toxicity tested by rotarod test for neurologic deficit at interval of 30 min when 300 mg/kg was administered intraperitoneally; shows activity. As to conditions: in vivo, ip, 0.5 h. Details: dose 300 mg/kg, route intraperitoneal. Type of series: organism-based. The gist of the method:
as §2

Series [20] can be described thus: Toxic dose was determined by the rotarod test in mice; activity value ranges from 130.89-161.13. Type of series: toxicity, organism-based. As to conditions: mouse, in vivo.
Series [21] is filed under the species Mus musculus. Nature of the series: Effective dose evaluated against maximal electric seizures (MES) or convulsions in mice; activity value ranges from 39.77-53.41. It is filed as functional.
The subject of series [22] is Mus musculus. As to the kind of experiment: Toxicity tested by rotarod test for neurologic deficit at interval of 4 hr when administered intraperitoneally; LD50 < 600 mg/kg. It is filed as organism-based. Details: dose 600 mg/kg, route intraperitoneal. As to conditions: in vivo, ip.
Series [23] is filed under the species Mus musculus. As to the kind of experiment: Effective dose evaluated against maximal electric seizures (MES) or convulsions in mice; activity value ranges from 12.50-31.75. Type of series: functional.
The nature of series [24]: Toxic dose was determined by the rotarod test in mice; activity value ranges from 88.85-119.90. Type of series: toxicity, organism-based. As to conditions: mouse, in vivo.
For series [25], the species on record is Mus musculus. As to the kind of experiment: Effective dose evaluated against maximal electric seizures (MES) or convulsions in mice; activity value ranges from 14.70-19.13. It is filed as functional.
Series [26] is described as follows: Toxic dose was determined by the rotarod test in mice; activity value ranges from 40.62-57.10. Type of series: toxicity, organism-based. As to conditions: mouse, in vivo.
The species named for series [27] is Mus musculus. As to the kind of experiment: Effective dose evaluated against maximal electric seizures (MES) or convulsions in mice;activity value ranges from 66.58-109.74. It is filed as functional.
A short description of series [28]: Toxic dose was determined by the rotarod test in mice. As to conditions: mouse, in vivo. It is filed as toxicity, organism-based.
Series [29] concerns Mus musculus. As to the kind of experiment: Effective dose was evaluated for its anticonvulsant activity against subcutaneous induced metrazole convulsions in mice; activity value ranges from 122.64-177.02. Type of series: functional. As to conditions: sc.
The species named for series [30] is Mus musculus. As to the kind of experiment: Effective dose evaluated against maximal electric seizures (MES) or convulsions in mice; activity value ranges from 246.97-337.89. Type of series: functional.
The subject of series [31] is Mus musculus. Nature of the series: Anticonvulsant activity of 300 mg/kg after 30 min. of intraperitoneal administration in mice against maximum electroshock seizures (MES); compound shows activity. It is filed as functional, organism-based. Further details: dose 300 mg/kg.
Series [32] concerns Mus musculus. Nature of the series: Anticonvulsant activity of 600 mg/kg after 4 hr of intraperitoneal administration in mice against maximum electroshock seizures (MES); compound shows activity. It is filed as functional, organism-based. Details: dose 600 mg/kg.
For series [33], the system named is Mus musculus. Nature of the series: Anticonvulsant activity of 600 mg/kg of compound against subcutaneous induced metrazole convulsions at interval of 30 min administered intraperitoneally in mice; compound shows activity. It is filed as functional, organism-based. Further details: dose 600 mg/kg.
Series [34] deals with Mus musculus. As to the kind of experiment: Anticonvulsant activity of 600 mg/kg of compound against subcutaneous induced metrazole convulsions at interval of 4 hr administered intraperitoneally in mice; compound does not show activity. It is filed as functional, organism-based. Details: dose 600 mg/kg.

With `Nc1ccc(C(=O)Nc2ccccc2)cc1`, in series [1], the TD50 came out at 111 mg/kg. For the same compound, the results for the selectivity ratio in [2] and in [4] were 1.88 and 2.2, respectively. Further, the Toxicity result in the series on Mus musculus [3] and in the series with Mus musculus [5] was “Activity” in each case.

On to `Cc1cccc(C)c1NC(=O)c1ccc(N)cc1` [AMELTOLIDE], for which the 50% effect level in the series filed under Mus musculus [6] (ED50) was put at a dose of 2.6 mg/kg. Moreover, the Toxicity entry in the series on Mus musculus [7] and in the series on Mus musculus [8] was “Activity” in each case.

Consider `Cc1cc(C)cc(NC(=O)c2ccc(N)cc2)c1`, for which the Toxicity entry in the series with Mus musculus [9] and in the series with Mus musculus [10] was “No activity” throughout.

On to `CC(NC(=O)c1ccc(N)cc1)c1ccccc1` (centres undefined), for which the median effective dose (ED50) in the series with Mus musculus [11] was found to be 41.8 mg/kg. In addition, the selectivity ratio in series [2] stood at 4.1; in [4], 9.5. This compound also returned a TD50 in series [12] of 171 mg/kg.

`CC(C)c1ccccc1NC(=O)c1ccc(N)cc1` showed an ED50 in the series listed under Mus musculus [13] of 81.5 mg/kg. Also, in [14], the TD50 came to 709 mg/kg. Also, the Toxicity result in the series on Mus musculus [9] and in the series with Mus musculus [15] was “No activity” throughout. In addition, the selectivity ratio in series [4] amounted to 8.7.

With `Cc1ccc(NC(=O)c2ccc(N)cc2)cc1C`, the Toxicity result in the series with Mus musculus [16] and in the series on Mus musculus [5] was “Activity” each time. This compound yielded an ED50 in the series filed under Mus musculus [17] of 42.3 mg/kg. For the same compound, the selectivity ratio in series [2] was 2.4; in [4], 4.59. The compound further yielded a TD50 in series [18] of 194 mg/kg.

With `Cc1cccc(NC(=O)c2ccc(N)cc2)c1`, the Toxicity result with Mus musculus [19] and in the series with Mus musculus [16] was “Activity” each time. Besides, the TD50 in series [20] amounted to 143 mg/kg. This compound also came in with a median effective dose (ED50) in the series listed under Mus musculus [21] of 47 mg/kg. The selectivity ratio stood at 1.62 in series [2] and 3.03 in [4].

With `Cc1ccccc1NC(=O)c1ccc(N)cc1`, the Toxicity entry in the series on Mus musculus [19] and in the series on Mus musculus [8] was “Activity” throughout.

In the case of `Cc1cccc(NC(=O)c2ccc(N)cc2)c1C`, the Toxicity result in the series on Mus musculus [22] and in the series with Mus musculus [5] was “LD50 < 600 mg/kg” throughout. The same compound showed an ED50 in the series listed under Mus musculus [23] of 25.2 mg/kg. This compound also gave a TD50 in [24] of 104 mg/kg. Further, in series [4], the selectivity ratio turned out to be 4.11.

For `Cc1ccc(C)c(NC(=O)c2ccc(N)cc2)c1`, the Toxicity result with Mus musculus [9] and with Mus musculus [10] was “No activity” in each case.

In the series listed under Mus musculus [25], `CCc1cccc(C(C)C)c1NC(=O)c1ccc(N)cc1` came in with a 50% effective dose (ED50) of 16.7 mg/kg. The Toxicity result in the series with Mus musculus [7] and in the series with Mus musculus [8] was “Activity” in each case. For the same compound, the selectivity ratio in series [4] turned out to be 2.95. This compound also came in with a TD50 in series [26] of 49.1 mg/kg.

In the case of `Cc1ccc(NC(=O)c2ccc(N)cc2)cc1`, the Toxicity result with Mus musculus [16] and in the series on Mus musculus [5] was “Activity” throughout.

Compound `Cc1cccc(C(C)C)c1NC(=O)c1ccc(N)cc1` yielded a 50% effective dose (ED50) in the series filed under Mus musculus [27] of 86.1 mg/kg. Further, the selectivity ratio in series [4] is above 17.4. Also, in series [28], the TD50 was above 1500 mg/kg. Further, the Toxicity result with Mus musculus [10] is “No activity”.

Consider `CCCC(CCC)C(=O)O` [VALPROIC ACID], for which the median effective dose (ED50) with Mus musculus [29] was 149 mg/kg; in the series listed under Mus musculus [30], 272 mg/kg.

With `Cc1ccc(NC(=O)c2ccc(N)cc2)c(C)c1`, the Activity entry in the series on Mus musculus [31], in the series with Mus musculus [32], in the series with Mus musculus [33] and with Mus musculus [34] was “No activity” throughout. The Toxicity result in the series with Mus musculus [9] and in the series with Mus musculus [15] was “No activity” each time.
